Source: ChEMBL document CHEMBL4393712, “Discovery of chalcone-modified estradiol analogs as antitumour agents that Inhibit tumour angiogenesis and epithelial to mesenchymal transition” (Eur J Med Chem, 2019)
Calls of active or inactive are those of the source. The calls are words filed in the database; no cut-off is given here.

Tests used:
MDA-MB-231 = assay: Cytotoxicity against human MDA-MB-231 cells assessed as reduction in cell viability measured after 48 to 72 hrs by MTT assay; type: cell-based
Summary of the method: (§1)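 Cells seeded at 3 × 10^3 per well in 96-well plates, incubated overnight, then given fresh medium with a range of drug concentrations for 48 h or 72 h. MTT added (final 500 µg/mL) for 4 h, formazan dissolved in DMSO, absorbance at 570 nm; IC50 derived. Mean ± SD of 3 independent tests.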

HUVEC [1] = assay: Effect on FAK expression in HUVEC at 2 to 10 uM after 48 hrs by Western blot analysis; type: functional, cell-based; conditions: Homo sapiens
Summary of the method: (§2)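 HUVECs grown in RPMI 1640 with 10% FBS, 37 °C, 5% CO2; treated with no drug, 2 or 10 µM for 48 h. Lysed in RIPA with protease/phosphatase inhibitors on ice 30 min, protein by BCA, 8% SDS-PAGE, PVDF transfer, milk block, primary antibody overnight 4 °C, secondary 2 h RT; ECL detection, densitometry. Probed VEGF-R, FAK, p-FAK, SHC.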

MGC-803 [2] = assay: Cytotoxicity against human MGC803 cells assessed as reduction in cell viability measured after 48 to 72 hrs by MTT assay; type: cell-based; summary of the method: as §1
MCF7 [3] = assay: Antimigratory activity against human MCF7 cells at 2 to 10 uM measured after 48 hrs by wound healing assay; type: functional, cell-based
Summary of the method: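 Cells seeded in 6-well plates, monolayer scratched with pipette tip, washed twice, kept in medium with 2% FBS. Gaps imaged, then drug added (0, 2 or 10 µM for HUVEC and MCF-7); gaps re-imaged after 48 h and migration rate calculated. Three independent experiments; one-way ANOVA.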

HEK293 = assay: Cytotoxicity against human HEK293 cells measured after 48 to 72 hrs by MTT assay; type: cell-based; summary of the method: as §1
[4] = Hepatotoxicity in nude mouse xenografted with human MCF7 cells assessed as slight increase in serum alkaline phosphatase level at 22.5 to 45 mg/kg/day, ip administered for 21 days by biochemical automatic analyzer; type: toxicity, organism-based; conditions: in vivo, 504 h
[5] = Toxicity in nude mouse xenografted with human MCF7 cells assessed as increase in body weight at 22.5 to 45 mg/kg/day, ip administered for 21 days; type: organism-based; conditions: in vivo, 504 h
Summary of the method: (§3)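 Nude mice (male/female, 4–6 weeks) injected subcutaneously in right forelimb with 5 × 10^7 MCF-7 cells in 200 µL saline; at mean tumour 100 mm3 randomized (n = 5/group): saline 0.2 mL/day, 22.5 or 45 mg/kg/day ip for 21 days. Body weight and tumour volume (length × width²/2) every other day; tumours weighed at day 21.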

MCF7 [6] = assay: Inhibition of epithelial-mesenchymal transition in human MCF7 cells assessed as decrease in N-cadherin expression level at 2 to 10 uM after 48 hrs by Western blot analysis; type: functional, cell-based
Summary of the method: (§4)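 MCF-7 cells in RPMI 1640 with 10% FBS, 37 °C, 5% CO2, exposed to no drug, 2 or 10 µM for 48 h. RIPA lysates, BCA quantitation, 8% SDS-PAGE, PVDF transfer, primary antibodies overnight 4 °C, secondary 2 h RT, ECL and densitometry for ZO-1, E-cadherin, N-cadherin, vimentin. Mean ± SD of 3 independent tests.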

HUVEC [7] = assay: Antimigratory activity against HUVEC at 2 to 10 uM measured after 24 hrs by transwell assay; type: functional, cell-based; conditions: Homo sapiens
Summary of the method: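 Cells seeded on upper side of polycarbonate transwell filters in serum-free medium, drug at 0, 2 or 10 µM; complete serum-containing medium in lower chamber as chemoattractant. After 24 h migrated cells fixed in 4% paraformaldehyde 20 min, crystal violet stained 20 min, imaged and counted. Three independent experiments.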

[8] = Toxicity in nude mouse xenografted with human MCF7 cells assessed as effect on heart morphological changes at 22.5 to 45 mg/kg/day, ip administered for 21 days by HE staining analysis; type: organism-based; conditions: in vivo, 504 h
B16 = assay: Antitumour activity against mouse B16 cells assessed as cell growth inhibition measured after 72 hrs by SRB assay; type: functional, cell-based; conditions: B16, 72 h
Summary of the method: (§5)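 Exponentially growing cells trypsinized, seeded at 5 × 10^4 cells/mL in 96-well plates, cultured overnight, then exposed to compounds for 72 h. Cells fixed with 10% TCA 1 h, stained with SRB 15 min, dye dissolved in Tris-HCl, absorbance read; 50% growth-inhibitory concentration calculated.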

MCF7 [9] = assay: Inhibition of epithelial-mesenchymal transition in human MCF7 cells assessed as increase in E-cadherin expression level at 2 to 10 uM after 48 hrs by Western blot analysis; type: functional, cell-based; summary of the method: as §4
[10] = Hepatotoxicity in nude mouse xenografted with human MCF7 cells assessed as slight increase in serum alanine transaminase level at 22.5 to 45 mg/kg/day, ip administered for 21 days by biochemical automatic analyzer; type: toxicity, organism-based; conditions: in vivo, 504 h
GES1 = assay: Cytotoxicity against human GES-1 cells assessed as reduction in cell viability measured after 48 to 72 hrs by MTT assay; type: cell-based; summary of the method: as §1
[11] = Toxicity in nude mouse xenografted with human MCF7 cells assessed as effect on kidney morphological changes at 22.5 to 45 mg/kg/day, ip administered for 21 days by HE staining analysis; type: organism-based; conditions: in vivo, 504 h
HUVEC [12] = assay: Cytotoxicity against HUVEC assessed as reduction in cell viability measured after 48 to 72 hrs by MTT assay; type: cell-based; conditions: human; summary of the method: as §1
MGC-803 [13] = assay: Antitumour activity against human MGC803 cells assessed as cell growth inhibition measured after 72 hrs by SRB assay; type: functional, cell-based; conditions: MGC-803, 72 h; summary of the method: as §5
[14] = Solubility of the compound in water; type: physicochemical; conditions: buffer
[15] = Hepatotoxicity in nude mouse xenografted with human MCF7 cells assessed as slight increase in serum aspartate transaminase level at 22.5 to 45 mg/kg/day, ip administered for 21 days by automatic biochemical analyzer; type: toxicity, organism-based; conditions: in vivo, 504 h
Chorioallantoic membrane = assay: Antiangiogenic activity in chicken chorioallantoic membrane assessed as reduction in neovascularization at 50 ug/ml measured after 72 hrs by CAM assay; type: functional; conditions: Gallus gallus
Summary of the method: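 Fertilized chicken eggs incubated 6 days at 37 °C; shell windowed and CAM treated (compounds and controls at […] as printed; saline vehicle control). Eggs re-incubated humidified; membranes fixed and harvested after 72 h. Angiogenesis scored by counting blood vessels and imaging neovascular zones; ten eggs per group.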

SK-N-SH = assay: Antitumour activity against human SK-N-SH cells assessed as cell growth inhibition measured after 72 hrs by SRB assay; type: functional, cell-based; summary of the method: as §5
ECa-109 cell line = assay: Antitumour activity against human EC109 cells assessed as cell growth inhibition measured after 72 hrs by SRB assay; type: functional, cell-based; conditions: ECa-109, 72 h; summary of the method: as §5
HET-1A = assay: Cytotoxicity against human HET-1A cells assessed as reduction in cell viability measured after 48 to 72 hrs by MTT assay; type: cell-based; summary of the method: as §1
MCF7 [16] = assay: Inhibition of epithelial-mesenchymal transition in human MCF7 cells assessed as increase in ZO-1 expression level at 2 to 10 uM after 48 hrs by Western blot analysis; type: functional, cell-based; summary of the method: as §4
MCF7 [17] = assay: Cytotoxicity against human MCF7 cells assessed as reduction in cell viability measured after 48 to 72 hrs by MTT assay; type: cell-based; summary of the method: as §1
[18] = molecular target: Focal adhesion kinase 1 (Homo sapiens) (UniProt Q05397); assay: Reduction in FAK phosphorylation in HUVEC at 2 to 10 uM after 48 hrs by Western blot analysis; type: cell-based; summary of the method: as §2
MCF7 [19] = assay: Antitumour activity against human MCF7 cells xenografted in nude mouse assessed as decrease in tumour volume at 22.5 to 45 mg/kg/day, ip administered for 21 days; type: functional, organism-based; summary of the method: as §3

Sequence of Focal adhesion kinase 1 (Homo sapiens) (Q05397 2-1052 limits assumed): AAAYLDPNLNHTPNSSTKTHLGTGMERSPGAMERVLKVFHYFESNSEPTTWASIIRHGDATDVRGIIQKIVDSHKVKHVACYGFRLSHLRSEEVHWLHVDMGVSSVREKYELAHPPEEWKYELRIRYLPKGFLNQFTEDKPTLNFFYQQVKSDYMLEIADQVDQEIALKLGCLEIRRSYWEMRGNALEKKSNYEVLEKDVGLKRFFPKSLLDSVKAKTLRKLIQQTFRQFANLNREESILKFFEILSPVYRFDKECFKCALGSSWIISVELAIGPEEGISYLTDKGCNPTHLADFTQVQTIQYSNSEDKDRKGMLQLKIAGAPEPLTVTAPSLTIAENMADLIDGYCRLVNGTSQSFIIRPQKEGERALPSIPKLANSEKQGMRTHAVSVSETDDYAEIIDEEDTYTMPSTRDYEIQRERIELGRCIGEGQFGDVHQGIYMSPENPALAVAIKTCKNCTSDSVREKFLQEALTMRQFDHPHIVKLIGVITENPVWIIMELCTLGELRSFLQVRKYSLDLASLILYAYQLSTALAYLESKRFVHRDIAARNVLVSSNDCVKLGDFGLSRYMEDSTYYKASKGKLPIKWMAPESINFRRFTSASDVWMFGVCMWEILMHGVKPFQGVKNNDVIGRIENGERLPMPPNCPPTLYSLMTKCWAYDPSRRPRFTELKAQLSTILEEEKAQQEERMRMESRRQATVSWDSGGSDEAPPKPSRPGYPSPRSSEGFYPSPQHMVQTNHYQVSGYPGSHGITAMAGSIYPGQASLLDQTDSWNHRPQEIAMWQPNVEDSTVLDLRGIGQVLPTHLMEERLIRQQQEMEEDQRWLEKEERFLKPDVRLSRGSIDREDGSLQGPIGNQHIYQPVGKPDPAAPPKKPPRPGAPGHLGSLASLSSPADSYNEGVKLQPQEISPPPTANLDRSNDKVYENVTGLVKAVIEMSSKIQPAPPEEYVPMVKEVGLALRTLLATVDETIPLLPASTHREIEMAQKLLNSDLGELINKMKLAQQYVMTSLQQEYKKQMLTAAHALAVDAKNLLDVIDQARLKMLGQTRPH

Compound: COc1cc2c(cc1O)CC[C@@H]1[C@@H]2CC[C@]2(C)C(=O)/C(=C/c3ccc(Cl)cc3)C[C@@H]12
- IC50 (MDA-MB-231): 78.6 µM
- Activity (HUVEC [1]): inactive
- Activity (MGC-803 [2]): Toxic
- Activity (MCF7 [3]): Active
- IC50 (HEK293): > 100 µM
- Activity [4]: Toxic
- Activity [5]: Non-Toxic
- inhibition (MCF7 [6]): Active
- Activity (HUVEC [7]): Active
- Activity [8]: Non-Toxic
- IC50 (B16): 17.9 µM
- inhibition (MCF7 [9]): Active
- Activity [10]: Toxic
- Activity (GES1): Toxic
- Activity [11]: Non-Toxic
- Activity (HUVEC [12]): Toxic
- IC50 (MGC-803 [13]): 14.9 µM
- solubility [14]: Soluble
- Activity [15]: Toxic
- inhibition (Chorioallantoic membrane): Active
- IC50 (SK-N-SH): 24.7 µM
- IC50 (ECa-109 cell line): 14.7 µM
- IC50 (HET-1A): > 100 µM
- inhibition (MCF7 [16]): Active
- IC50 (MCF7 [17]): 77 µM
- inhibition [18]: Active
- inhibition (MCF7 [19]): Active
